Consider twelve compounds from ChEMBL document CHEMBL1938300 (Bioorg Med Chem, 2011).

Data set [1] is described as follows: Volume of distribution in Sprague-Dawley rat by HPLC. The class given is ADME, organism-based. The conditions noted are these: in vivo. The gist of the method:
(§1)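 Rat IV pharmacokinetics: male Sprague-Dawley, n=3, 1 mg/kg tail-vein dose in 3% DMSO/30% Solutol/67% PBS; plasma over 0.083–6 h quantified by HPLC-MS/MS; parameters estimated per rat by non-compartmental analysis.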

The subject of data set [2] is Rattus norvegicus. Description: AUC in Sprague-Dawley rat at 1 mg/kg, iv by HPLC. The class given is ADME, organism-based, Plasma. The settings on record: in vivo. On the set-up: dose 1 mg/kg, route intravenous.
Data set [3] is described as follows: Clearance in Sprague-Dawley rat by HPLC. The class given is ADME, organism-based. The settings on record: in vivo. The gist of the method: as §1
The test system of data set [4] is Rattus norvegicus. In words: AUC in Sprague-Dawley rat at 5 mg/kg, po by HPLC. The settings on record: in vivo. Further details: dose 5 mg/kg, route oral. The class given is ADME, organism-based, Plasma.
A short description of data set [5]: Oral bioavailability Sprague-Dawley rat at 5 mg/kg by HPLC. Format: ADME, organism-based. The conditions noted are these: in vivo. The gist of the method:
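Male Sprague-Dawley rats (n=3/group) given 1 mg/kg IV (DMSO/Solutol/PBS) or, after overnight fast, 5 mg/kg oral gavage in PEG400; plasma by HPLC-MS/MS; F% = dose-normalised oral AUC0-∞ divided by IV AUC0-∞, times 100.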

Data set [6] is described as follows: Solubility of the compound. Format: physicochemical.
Data set [7] is described as follows: Solubility of the compound at pH 7.4. Format: physicochemical. The settings on record: buffer.
The nature of data set [8]: Half life in Sprague-Dawley rat liver microsomes. Format: ADME, Microsome.

Values after ≈ are worked out from the molar mass of the structure shown.

A word on the Vd: it is a proportionality between amount in the body and measured concentration, not a real space. A higher Vd goes with extensive tissue distribution. A word on the AUC: it is concentration integrated over time. A low value points to low exposure. Broadly, the clearance is the rate of elimination divided by the concentration. What is called bioavailability is dose-corrected exposure relative to a reference, in per cent. A high value points to good availability. With `CNC(=O)c1cccc(F)c1Nc1nc(Nc2ccc3c(c2)NC(=O)[C@@H](NC(=O)N2CCCC2)CC3(C)C)ncc1Cl`, the Vd in data set [1] was 0.6 L/kg. Further, the AUC in data set [2] stood at 3190 ng·h/mL; in data set [4], 5550 ng·h/mL. The clearance in data set [3] is 5 mL/min/kg. In data set [5], the bioavailability was 35%.

With `CNC(=O)c1cccc(F)c1Nc1nc(Nc2ccc3c(c2)NC(=O)C(NC(=O)CN(C)C)CC3(C)C)ncc1Cl.O=C(O)C(F)(F)F` (racemic), the Vd in data set [1] was determined as 3 L/kg. Moreover, the AUC is 825 ng·h/mL in data set [2] and 61 ng·h/mL in data set [4]. The compound further registered a clearance in data set [3] of 32 mL/min/kg. This compound also showed a bioavailability in data set [5] of 1%.

In data set [1], `CNC(=O)c1cccc(F)c1Nc1nc(Nc2ccc3c(c2)NC(=O)C(NC(=O)OC)CC3(C)C)ncc1Cl.O=C(O)C(F)(F)F` (racemic) displayed a Vd of 1 L/kg. Moreover, the AUC came to 1200 ng·h/mL in data set [2] and 987 ng·h/mL in data set [4]. In data set [3], this compound had a clearance of 15 mL/min/kg. This compound also yielded a bioavailability in data set [5] of 16%.

In data set [1], `CNC(=O)c1cccc(F)c1Nc1nc(Nc2ccc3c(c2)NC(=O)C(NC(=O)N2CCCC2)CC3(C)C)ncc1Cl.O=C(O)C(F)(F)F` (racemic; form 1) registered a Vd of 0.8 L/kg. For the same compound, the AUC in data set [2] is 3420 ng·h/mL; in data set [4], 2630 ng·h/mL. Moreover, in data set [3], the clearance came to 6 mL/min/kg. In data set [5], this compound came in with a bioavailability of 15%.

With `CCN1C(=O)CCC(C)(C)c2ccc(Nc3ncc(Cl)c(Nc4c(F)cccc4C(=O)NC)n3)cc21`, the bioavailability in data set [5] was 0%.

By solubility is commonly meant how much of the substance goes into solution per volume. A high value points to much dissolved substance. In turn, `CNC(=O)c1cccc(F)c1Nc1nc(Nc2ccc3c(c2)NC(=O)C(N)CC3(C)C)ncc1Cl` (racemic) displayed a volume of distribution (Vd) in data set [1] of 4.6 L/kg. The same compound gave an AUC in data set [2] of 787 ng·h/mL. Also, in data set [6], the solubility was over 120 µg/mL.

Consider `CNC(=O)c1cccc(F)c1Nc1nc(Nc2ccc3c(c2)NC(=O)C(NC(=O)C(F)(F)F)CC3(C)C)ncc1Cl.O=C(O)C(F)(F)F` (racemic), for which, in data set [1], the Vd came out at 1.2 L/kg. Further, the AUC was 1310 ng·h/mL in data set [2] and 606 ng·h/mL in data set [4]. The same compound showed a clearance in data set [3] of 16 mL/min/kg. Also, the solubility in data set [6] is 8 µg/mL. Moreover, in data set [5], the bioavailability is 9%.

Regarding `CNC(=O)c1cccc(F)c1Nc1nc(Nc2ccc3c(c2)NC(=O)C(NC(C)=O)CC3(C)C)ncc1Cl.O=C(O)C(F)(F)F` (racemic), the Vd in data set [1] was determined as 2 L/kg. The AUC in data set [2] came out at 654 ng·h/mL; in data set [4], 48 ng·h/mL. This compound gave a clearance in data set [3] of 33 mL/min/kg. Further, the bioavailability in data set [5] came out at 2%.

Take `CNC(=O)c1cccc(F)c1Nc1nc(Nc2ccc3c(c2)NC(=O)C(NC(=O)N2CCCC2)CC3(C)C)ncc1Cl` (racemic; form 2): the Vd in data set [1] came out at 0.8 L/kg. Also, the AUC is 2330 ng·h/mL in data set [2] and 4660 ng·h/mL in data set [4]. Also, the clearance in data set [3] was 8 mL/min/kg. Besides, in data set [5], the bioavailability came out at 40%.

By half-life is commonly meant how long it takes for the measured level to halve. The low end stands for fast loss, the high end for slow loss. `CNC(=O)c1cccc(F)c1Nc1nc(Nc2ccc3c(c2)NC(=O)CCC3(C)C)ncc1Cl`: the Vd in data set [1] was found to be 0.5 L/kg. Also, the AUC stood at 1060 ng·h/mL in data set [2] and 46 ng·h/mL in data set [4]. Moreover, the clearance in data set [3] was found to be 16 mL/min/kg. Besides, the solubility in data set [7] and in data set [6] was 21 µg/mL (≈ 43.5 µM) in each case. Besides, in data set [8], the half-life was 15 min. In addition, the bioavailability in data set [5] amounted to 1%.

In data set [1], `CNC(=O)c1cccc(F)c1Nc1nc(Nc2ccc3c(c2)NC(=O)[C@H](NC(=O)N2CCCC2)CC3(C)C)ncc1Cl` registered a Vd of 0.6 L/kg. Further, the figures for the AUC in data set [2] and in data set [4] were 3460 ng·h/mL and 5850 ng·h/mL, respectively. This compound also came in with a clearance in data set [3] of 5 mL/min/kg. For the same compound, the concentration in solution in data set [7] (solubility) was 26 µg/mL (≈ 43.7 µM). Further, the half-life in data set [8] was 21 min. In addition, the bioavailability in data set [5] is 34%.

In data set [1], `CNC(=O)c1cccc(F)c1Nc1nc(Nc2ccc3c(c2)NC(=O)C(NC(=O)COC)CC3(C)C)ncc1Cl.O=C(O)C(F)(F)F` (racemic) showed a Vd of 1.3 L/kg. For the same compound, the AUC in data set [2] worked out at 846 ng·h/mL; in data set [4] it was 497 ng·h/mL. Further, in data set [3], the clearance worked out at 20 mL/min/kg. The bioavailability in data set [5] came to 12%.
